Bioassay records (PubChem BioAssay)
In the library only some 2.8% were active in any assay of this set; here they are far more common.
SR-BI uptake up = SR-BI HDL lipid transfer activation; CHO ldlA[mSR-BI] cells, DiI-HDL uptake fluorescence, 3 h; 100 = double the neutral-control signal; activation, % at 12.5 µM; hit rate 0.096% among 320,000;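 active means mean replicate activation of at least 60% and every replicate at or above 60%; inconclusive means mean or all-replicate condition met, but not both; inactive means mean below 60% and not all replicates reaching 60%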;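 further: 0% = median plate neutral-control signal and 100% = twice that signal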
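System: CHO ldlA[mSR-BI] cells / Medium: HEPES-buffered (25 mM, pH 7.4) F12 plus 0.5% BSA / Probe or stimulus: labelled HDL, 10 µg/mL / Doses: single compound concentration, delivered by pin transfer / Schedule: 3 h, 37 °C / Measured by: DiI fluorescence, bottom read / Measure: cell-associated DiI fluorescence as measure of HDL uptake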
CAL PDZ FP-1 = inhibitors of human CAL PDZ peptide binding | inhibition, % at 24.9 µM | purified CAL PDZ, TMR-peptide fluorescence polarization, 1 h | hit rate 0.92% among 300,000 | Q9HD26;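 active means mean inhibition of at least 30% with at least half of replicates also reaching 30%; inconclusive means no clear call, values can overlap the other calls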;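 further: 0% = DMSO neutral control and 100% = excess unlabeled competitor peptide PRC23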
CAL PDZ FP-2 = blocks peptide binding to human CAL PDZ domain; purified CAL PDZ, TMR-peptide fluorescence polarization, 1 h; inhibition, % at 20 µM; Q9HD26; hit rate 0.02% among 330,000; AID 504414;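 active means highest replicate inhibition of at least 40%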;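 further: plate controls were DMSO neutral control wells for no effect and unlabeled competitor peptide control wells for full effect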
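System: purified tagged CAL PDZ domain construct (CerCALP). Schedule: 1 h incubation at room temperature before polarization reading. Medium: 25 mM sodium phosphate pH 7.4, 150 mM NaCl, TCEP, IgG, Thesit. Read-out: percent inhibition from loss of millipolarization. Measured by: FP readout, S and P plane fluorescence. Probe or stimulus: fluorescent TMR peptide probe.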
dFosB activator = mouse delta FosB homodimer activation; activation, % at 25 µM; P13346; hit rate 0.99% among 340,000; purified delta FosB, TAMRA-CDK5 oligo fluorescence polarization; percent of positive-control signal above neutral wells; AID 493131;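 active means mean activation above about 17%, with every replicate also reaching it, limit read from the data, passing the limit was not always enough; inconclusive means only one of the two conditions met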
SR-BI DiI inh = inhibitors of mouse SR-BI mediated HDL lipid uptake; AID 488896; Q61009; ldlA[mSR-BI] CHO cells, DiI-HDL uptake fluorescence, 3 h; inhibition, % at 12.5 µM; hit rate 0.96% among 320,000;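 active means mean replicate inhibition of at least 70% and a set share of replicates each scoring 70 or more; inconclusive means meets just one of the two criteria; inactive means fails both criteria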;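 further: 0% = median of neutral control wells and 100% = median of positive control wells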
Target sequence (Q61009 whole entry, looked up): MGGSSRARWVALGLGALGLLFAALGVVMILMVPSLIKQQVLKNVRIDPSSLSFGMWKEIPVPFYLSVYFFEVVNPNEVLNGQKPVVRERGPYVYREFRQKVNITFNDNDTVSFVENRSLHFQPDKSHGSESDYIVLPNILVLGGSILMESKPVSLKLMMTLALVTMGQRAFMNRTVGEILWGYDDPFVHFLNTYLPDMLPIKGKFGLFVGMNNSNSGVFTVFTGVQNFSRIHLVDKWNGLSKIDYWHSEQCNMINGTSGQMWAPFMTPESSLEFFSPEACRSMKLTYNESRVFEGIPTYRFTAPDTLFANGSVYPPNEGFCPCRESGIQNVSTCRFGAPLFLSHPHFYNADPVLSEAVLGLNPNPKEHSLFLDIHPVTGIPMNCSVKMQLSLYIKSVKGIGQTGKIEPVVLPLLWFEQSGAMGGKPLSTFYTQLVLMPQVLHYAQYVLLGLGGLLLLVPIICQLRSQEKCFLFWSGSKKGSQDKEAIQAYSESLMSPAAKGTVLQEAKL
* marks the source's active call; other numbers are inactive results; ? = inconclusive; . = no result given; + = active, no number.

SMILES | SR-BI uptake up | CAL PDZ FP-1 | CAL PDZ FP-2 | dFosB activator | SR-BI DiI inh
CC1CCCCN1CCCNC(=O)c1c(O)nc2ccccn2c1=O (centres undefined) | 12 | 5 | 0 | 4 | -12
NC(=O)N/N=C/c1sc(=O)n(-c2ccccc2)c1Cl | 3 | 5 | 0 | 1 | -3
CC(C)(C)c1ccc(OCC(=O)NCC(c2cccs2)N2CCOCC2)cc1 (centres undefined) | 26 | -1 | -2 | -15 | -26
COc1ccc(C(=O)NC(=S)Nc2cccc(S(=O)(=O)N3CCOCC3)c2)cc1 | -40 | 1 | -3 | -11 | 40
C[C@]12c3[nH]c4cc(-c5ccco5)ccc4c3CCN1C(=O)[C@@H](CC(=O)NCCN1CCOCC1)C[C@@H]2C(=O)N1CCCCC1 | -9 | 48* | -1 | -11 | 9
Cc1cccc(N=[N+]([O-])c2cccc(C)n2)n1 | -4 | 2 | 0 | -3 | 4
CN(C(=O)c1cccc(NC(=O)Cc2ccc(NC(=O)C3CCCN(C(=O)C4CCCC4)C3)cc2)c1)C1CCCCC1 (centres undefined) | -83 | -5 | 0 | -21 | 83*
COCCn1c(=NC(=O)/C=C/c2cccs2)sc2cc(NC(C)=O)ccc21 | -72 | -7 | 0 | 3 | 72*
COc1ccccc1-n1c2nc3ccccc3nc2c2c(=O)n(-c3cc(C)cc(C)c3)cnc21 | -79 | -4 | -3 | -10 | 79*
CCOc1ccc(C(=O)Nc2ccc(N3CCN(C)CC3)cc2)cc1[N+](=O)[O-] | -48 | . | -1 | -13 | 48
[O-][n+]1onc2c1CCc1c-2nc(-c2ccccc2)n1OCc1ccccc1 | -80 | 0 | 0 | -7 | 80*
CCOc1ccc2ccccc2c1/C=N\NC(=O)c1ccc([N+](=O)[O-])cc1 | -78 | 10 | 10 | 3 | 78*
CC(=O)N1CCN(C(=S)c2ccc(Cl)cc2)CC1 | -11 | 43* | 0 | 9 | 11
CN(CC(=O)Nc1cc(Cl)ccc1C#N)C1CCS(=O)(=O)C1 (centres undefined) | 7 | 85* | -1 | 0 | -7
COCC1=C(C(=O)OC(C)OC(=O)OC(C)C)N2C(=O)[C@@H](NC(=O)/C(=N\OC)c3csc(N)n3)[C@H]2SC1 (some centres undefined) | -88 | -1 | 0 | 3 | 88*
CCN(CC)C(=O)COc1ccc(N(C)S(=O)(=O)c2ccc(NC(C)=O)cc2)cc1 | 6 | 71* | 0 | -5 | -6
CN(C)S(=O)(=O)c1ccc(Cl)c(C(=O)OCC(=O)NC(=O)c2cccn2C)c1 | -72 | -2 | -2 | -9 | 72*
CCOC(=O)C1CCN(C(=O)/C(=C/c2ccccc2)NC(=O)c2ccccc2)CC1 | 18 | 51* | . | -7 | -18
CC(C)(C)C(=O)Nc1ccc(C(=O)N/N=C/c2ccccc2OC(=O)c2ccc(Cl)cc2)cc1 | -97 | -3 | -4 | -9 | 97*
COc1cc(/C=N/NC(=O)C(=O)/C=C2\NC3(CCCC3)Cc3ccccc32)ccc1O | -70 | -3 | -4 | -7 | ?
OCC[C@H]1C[C@H](O)[C@@H](O)[C@@]2(Cc3ccccc3O2)O1 | 38 | -2 | 1 | 0 | -38
CC(C)C1Oc2ccccc2N(CC(=O)N(Cc2ccccn2)C2CC2)C1=O (centres undefined) | 369* | . | 0 | -5 | -369
CN(C)c1ccc(C2(c3ccc(N(C)C)cc3)OC(=O)c3cc(N)ccc32)cc1 | 8 | 2 | 0 | -8 | -8
CCN1CCN(C(c2cccnc2)c2c(NC(=O)c3ccco3)sc(C)c2C)CC1 (centres undefined) | 6 | 46* | 0 | -7 | -6
COc1cc2c(c(OC)c1OC)-c1ccc(SC)c(=O)cc1C(NC(=O)C(F)(F)F)CC2 (centres undefined) | 14 | -2 | 1 | -5 | -14
SMILES | SR-BI uptake up | CAL PDZ FP-1 | CAL PDZ FP-2 | dFosB activator | SR-BI DiI inh
COCC1CCN(C(=O)c2ccc3oc(CCCc4ccccc4)nc3c2)C1 (centres undefined) | 1 | -3 | + | -7 | -1
COc1ccccc1N1CC(C)(C)C(=O)N(C(=O)c2c(F)cccc2Cl)C1=S | -19 | 81* | -1 | -10 | 19
CC1CCN(CCCNC(=O)c2ccc3c(=O)n(Cc4ccc(Cl)cc4)c(=S)[nH]c3c2)CC1 | -2 | -1 | 66* | -46 | 2
CCOc1ccccc1C=NNC(=O)C(=O)NN=Cc1ccccc1OCC | -25 | -4 | 0 | 1 | 25
CC1CN(C(=O)c2cccc(S(=O)(=O)Nc3cc(Cl)ccc3Cl)c2)CC(C)O1 (centres undefined) | 25 | 79* | -1 | -4 | -25
Cc1ccc(N=C2NC(=O)/C(=C/c3cn(C)c4ccccc34)S2)cc1C | -81 | -1 | 2 | ? | 81*
COc1ccc(N(CC(=O)Nc2cccc(C(C)=O)c2)S(=O)(=O)c2ccc(NC(C)=O)cc2)cc1 | -56 | 0 | -2 | -19 | 56
O=Cc1cn(-c2ccccc2)nc1-c1cc2c(ccc3ccccc32)oc1=O | 5 | -7 | -1 | 2 | -5
COc1ccccc1NC(=O)C(C)OC(=O)CC1CCCCC1 (centres undefined) | -12 | -9 | 0 | -1 | 12
CC1CCC(CN2C(Nc3ccccc3)=NC[C@@H]2C)CC1 (some centres undefined) | 5 | -2 | 1 | 3 | -5
Cn1c(N)c(C(=O)COC(=O)CC2CC3CCC2C3)c(=O)n(C)c1=O (centres undefined) | 12 | 88* | 10 | 1 | -12
CCOC(=O)c1c(S(=O)(=O)NCC(=O)N2CCN(c3ccccc3)CC2)c(C)n(C)c1C | -18 | -5 | -2 | -7 | 18
CCOC(=O)C1CCCN(/C=C2\SC(=S)N(CC)C2=O)C1 (centres undefined) | -1 | 0 | -1 | -7 | 1
Cc1cccc(NC(=O)c2nc[nH]c2C(=O)Nc2cccc(C)c2)c1 | -17 | -3 | -1 | -2 | 17
CN(C)C(=O)COc1ccc(S(=O)(=O)c2ccc(OCC(=O)N(C)C)cc2)cc1 | 1 | -2 | -1 | 4 | -1
COc1ccc(C(=O)N/N=C/c2ccccc2OC(=O)c2ccccc2)cc1 | -27 | -2 | -7 | -8 | 27
COc1ccc(NS(=O)(=O)c2cccc(C(=O)N/N=C/c3cccs3)c2)cc1 | -7 | -5 | -2 | 12 | 7
COc1ccc(C)cc1-n1c(=O)c2ccccc2c2ccccc2c1=O | -14 | + | -1 | -8 | 14
CN(C(=O)c1cccc(NC(=O)c2ccccc2)c1)C1CCCCC1 | -32 | 48* | -1 | 2 | 32
O=C(Nc1ccc([N+](=O)[O-])cc1)c1cc(Cl)sc1Cl | -38 | 1 | -3 | -1 | 38
COc1cc(OC)c(NC(=S)Nc2cccc(C(C)=O)c2)cc1Cl | -87 | -3 | -1 | 8 | 87*
CCn1c2ccccc2c2cc(NC(=O)c3ccco3)ccc21 | -82 | -2 | -1 | -16 | 82*
CCOC(=O)Cn1c(=O)oc2cc(S(=O)(=O)N(CCN(C)C)Cc3ccccc3)ccc21 | 20 | -2 | 0 | -8 | -20
COc1ccc(S(=O)(=O)Nc2ccccc2C(=O)Nc2nc(-c3ccc(F)cc3)cs2)cc1OC | -45 | -4 | 0 | -4 | 45
